Laboratory results published in publication PMC10038104 (ACS infectious diseases, 2022).
≈ marks a conversion by molar mass, not a printed value. Positions of bridges follow the written chain, without caps; N, C: chain ends. Residues, ends and D or L forms follow the SMILES beside them.

Columns and labels:
[1] = tested on: Enterobacter cloacae ATCC 13047; assay type: cell-based
[2] = tested on: E. nimipressuralis DSM 18955; assay type: cell-based
[3] = tested on: E. asburiae DSM 17506; assay type: cell-based
[4] = tested on: E. mori DSM 26271; assay type: cell-based
[5] = tested on: E. coli MG1655; assay: spot-on-lawn assay in M63 agar; assay type: cell-based; details: purified peptide dissolved in water
Procedure, shortened: (§1)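 Purified peptide in water, concentration set by A280. Each strain was grown overnight in LB, then subcultured in LB to mid-exponential phase (OD600 ~0.4-0.6). It was seeded at ~10^7 CFU/mL into molten M63 soft agar, overlaid on M63 agar and dried. Peptide was spotted at various concentrations and dried. After overnight incubation, zones of inhibition were scored; the last visible spot was taken as MIC.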

[6] = tested on: B. subtilis 168; assay: spot-on-lawn assay in M63 agar; assay type: cell-based; details: purified peptide dissolved in water
Procedure, shortened: as §1

[7] = tested on: Salmonella enterica serovar Newport; assay: spot-on-lawn assay in M63 agar; assay type: cell-based; details: purified peptide dissolved in water
Procedure, shortened: as §1

[8] = tested on: Klebsiella aerogenes ATCC 13048; assay: spot-on-lawn assay in M63 agar; assay type: cell-based; details: purified peptide dissolved in water
Procedure, shortened: as §1

[9] = tested on: Enterobacter hormaechei ATCC 700323; assay: spot-on-lawn assay in M63 agar; assay type: cell-based; details: purified peptide dissolved in water
Procedure, shortened: as §1

[10] = tested on: Enterobacter kobei BAA-260; assay: spot-on-lawn assay in M63 agar; assay type: cell-based; details: purified peptide dissolved in water
Procedure, shortened: as §1

[11] = tested on: clinical isolates of Enterobacter; assay: spot-on-lawn assay, the other 6 clinical isolates; assay type: cell-based; details: the other 6 of 12 clinical isolates (Table S4B)
Procedure, shortened: as §1

[12] = tested on: E. coli XL-1 Blue; assay: intracellular expression from plasmid with cloD gene removed; assay type: cell-based; details: LB agar with IPTG; plasmid without cloD so that the peptide cannot be exported
[13] = target: trypsin (Sus scrofa, UniProt P00761); assay: trypsin digestion; assay type: in vitro ADME; details: 50 mM ammonium bicarbonate, 1:100 trypsin:peptide weight ratio, 30 minutes to 1 hour, LC-MS
[14] = target: α-chymotrypsin (Bos taurus, UniProt P00766); assay: α-chymotrypsin digestion; assay type: in vitro ADME; details: 100 mM Tris, 10 mM CaCl2, pH 8.0, 0.04 mg/mL α-chymotrypsin, 1 hour, 25 °C, LC-MS
[15] = tested on: elastase; assay: elastase digestion; assay type: in vitro ADME; details: 50 mM Tris pH 9.0, 0.04 mg/mL elastase, 1 hour, 25 °C, LC-MS
[16] = target: thermolysin (Bacillus thermoproteolyticus, UniProt P00800); assay: thermolysin digestion; assay type: in vitro ADME; details: 50 mM Tris, 0.5 mM CaCl2, pH 8.0, 0.04 mg/mL thermolysin, 1 hour, 30 °C, LC-MS
[17] = tested on: E. cloacae
[18] = tested on: E. amnigenus; details: 16 h
[19] = 37 °C, pure water, 72 hours, 18 μM, relative peak area by LC-MS
[20] = tested on: carboxypeptidase B and carboxypeptidase Y; assay: carboxypeptidase treatment; details: 20 °C, 16 hours, 50 mM sodium acetate pH 6.0, LC-MS

Chain of thermolysin (P00800 233-548): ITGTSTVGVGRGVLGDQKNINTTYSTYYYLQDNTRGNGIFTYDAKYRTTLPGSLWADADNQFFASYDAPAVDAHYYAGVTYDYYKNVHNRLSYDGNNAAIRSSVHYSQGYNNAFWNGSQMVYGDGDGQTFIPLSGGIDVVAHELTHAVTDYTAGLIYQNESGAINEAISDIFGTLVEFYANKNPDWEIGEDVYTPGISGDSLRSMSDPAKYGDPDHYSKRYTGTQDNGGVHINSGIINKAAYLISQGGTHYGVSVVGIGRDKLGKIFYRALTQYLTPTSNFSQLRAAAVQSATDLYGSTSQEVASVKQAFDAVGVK
Chain of trypsin (P00761 9-231): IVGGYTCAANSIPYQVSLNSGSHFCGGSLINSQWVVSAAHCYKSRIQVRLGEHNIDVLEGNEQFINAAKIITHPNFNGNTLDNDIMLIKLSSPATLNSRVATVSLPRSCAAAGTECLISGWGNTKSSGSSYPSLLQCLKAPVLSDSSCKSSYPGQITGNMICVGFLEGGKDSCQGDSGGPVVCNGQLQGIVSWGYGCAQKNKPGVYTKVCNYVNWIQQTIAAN

In the case of CC[C@H](C)[C@@H]1NC(=O)[C@H](CCCNC(=N)N)NC(=O)[C@H](CC(=O)O)NC(=O)[C@H](C(C)C)NC(=O)[C@H](CO)NC(=O)[C@H](Cc2c[nH]cn2)NC(=O)CNC(=O)CC[C@@H](C(=O)N[C@@H](Cc2ccc(O)cc2)C(=O)N[C@@H](Cc2ccccc2)C(=O)NCC(=O)N2CCC[C@H]2C(=O)N2CCC[C@H]2C(=O)NCC(=O)N[C@@H](CC(C)C)C(=O)N2CCC[C@H]2C(=O)NCC(=O)N2CCC[C@H]2C(=O)N[C@H](C(=O)N[C@@H](CC(C)C)C(=O)N[C@@H](Cc2ccccc2)C(=O)N[C@@H](Cc2ccc(O)cc2)C(=O)N[C@@H](CO)C(=O)O)C(C)C)NC(=O)[C@@H]2CCCN2C1=O [cloacaenodin] (GHSVDRIPEYFGPPGLPGPVLFYS-OH; lactam N-9; C-terminus assumed), the “MIC in M63 media (agar)” value [1] is reported as 7.5 µM (≈ 19.4 µg/mL), the “MIC in M63 media (agar)” value [2] is reported as 1.9 µM (≈ 4.91 µg/mL) and the “MIC in M63 media (agar)” value [3] is reported as 3.8 µM (≈ 9.82 µg/mL). For the same compound, the “MIC in M63 media (agar)” value [4] was 1.9 µM (≈ 4.91 µg/mL), the “antimicrobial activity (zones of inhibition)” value [5] was “no observed activity” and the “antimicrobial activity (zones of inhibition)” value [6] was “no observed activity”. The “antimicrobial activity (zones of inhibition)” value [7] was “no observed activity”, the “antimicrobial activity (zones of inhibition)” value [8] was “no observed activity” and the “antimicrobial activity (zones of inhibition)” value [9] was “no observed activity”. For the same compound, the “antimicrobial activity (zones of inhibition)” value [10] was “no observed activity”, the antimicrobial activity [11] was “weak or no activity” and the “E. coli growth upon IPTG-induced intracellular expression without cloD” value [12] was “colonies did not appear”. The “susceptibility to proteolysis by trypsin” value [13] was “remained resistant to proteolysis”, the “susceptibility to proteolysis by chymotrypsin” value [14] was “remained resistant to proteolysis” and the “susceptibility to proteolysis by elastase” value [15] was “remained resistant to proteolysis”. For the same compound, the “susceptibility to proteolysis by thermolysin” value [16] was “remained resistant to proteolysis”, the “MIC in M63 media (liquid)” value ([17]; 16 h) was 0.94 µM (≈ 2.43 µg/mL) and the “cell morphology under the microscope” value ([17]; E. cloacae cells treated with sub-MIC values, broth microdilution cultures) was “exhibited a degree of filamentation”. For the same compound, the “MIC in M63 media (liquid)” value [18] was 0.23 µM (≈ 0.594 µg/mL), the fraction remaining threaded [19] was ~ 83% and the “susceptibility to C-terminal proteolysis by carboxypeptidase” value [20] was “resistant to C-terminal proteolysis”.
